Laboratory results reported in ChEMBL document CHEMBL5724801, “EUbOPEN Chemogenomics Library - Multiplex” (2024).
“And” between values parts separate entries of the source, which are not always exact repeats. Equal entries are not always repeated.

Test system: U2OS
Experiment: Multiplex assay against U2OS
Format: toxicity, cell-based
Details: human
Summary of the method: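 Cells stained live at seeding with Hoechst33342, BioTracker Green Microtubule Cytoskeleton Dye, MitoTracker Red and Annexin V Alexa Fluor 680 were imaged on a CQ1 microscope at 37°C and 5% CO2 after compound addition. Their classification by CellPathfinder machine-learning gating ran from Hoechst high-intensity objects versus normal cells, to healthy, pyknosed or fragmented nuclei among normal cells, to mitotic or apoptotic among pyknosed cells. Tubulin, mitochondrial-mass and membrane-permeability phenotypes are per cents of healthy-nucleus cells.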

[1] = 12 h, 1 µM, compound concentration 1 uM
[2] = 12 h, 10 µM, compound concentration 10 uM
[3] = 24 h, 1 µM, compound concentration 1 uM
[4] = 24 h, 10 µM, compound concentration 10 uM
[5] = 48 h, 1 µM, compound concentration 1 uM
[6] = 48 h, 10 µM, compound concentration 10 uM

Structure (SMILES): CC[C@H](Nc1ncnc2[nH]cnc12)c1nc2cccc(F)c2c(=O)n1-c1ccccc1 [IDELALISIB]
- Population Apoptotic (%) [1]: 50% and 55%
- Population Fragmented Nuclei (%) [1]: 1.02% and 4.85%
- Population Healthy Nuclei (%) [1]: 88.24% and 85.44%
- Population Hoechst High Intensity Objects (%) [1]: 0%
- Population Membrane Permeable-Phenotype (%) [1]: 1.45% and 1.7%
- Population Mitochondria Different-Phenotype (%) [1]: 0.29% and 7.39%
- Population Mitotic Cells (%) [1]: 50% and 45%
- Population Normal (%) [1]: 100%
- Population Pyknosed Nuclei (%) [1]: 10.74% and 9.71%
- Population Tubulin-Different-Phenotype (%) [1]: 3.19% and 1.14%
- Total Cell Count [1]: 391 and 206
- Population Apoptotic (%) [2]: 33.33% and 37.5%
- Population Fragmented Nuclei (%) [2]: 1.17% and 2.76%
- Population Healthy Nuclei (%) [2]: 86.55% and 75.17%
- Population Hoechst High Intensity Objects (%) [2]: 0%
- Population Membrane Permeable-Phenotype (%) [2]: 10.47% and 14.68%
- Population Mitotic Cells (%) [2]: 66.67% and 62.5%
- Population Normal (%) [2]: 100%
- Population Pyknosed Nuclei (%) [2]: 12.28% and 22.07%
- Total Cell Count [2]: 342 and 145
- Population Apoptotic (%) [3]: 46.94% and 30.77%
- Population Fragmented Nuclei (%) [3]: 1.87% and 2.83%
- Population Healthy Nuclei (%) [3]: 88.97% and 86.64%
- Population Hoechst High Intensity Objects (%) [3]: 0% and 0.4%
- Population Membrane Permeable-Phenotype (%) [3]: 0.84% and 2.34%
- Population Mitochondria Different-Phenotype (%) [3]: 0.21% and 5.14%
- Population Mitotic Cells (%) [3]: 53.06% and 69.23%
- Population Normal (%) [3]: 100% and 99.6%
- Population Pyknosed Nuclei (%) [3]: 9.16% and 10.53%
- Population Tubulin-Different-Phenotype (%) [3]: 1.68% and 0.47%
- Total Cell Count [3]: 535 and 248
- Population Apoptotic (%) [4]: 44.64% and 41.38%
- Population Fragmented Nuclei (%) [4]: 2.79% and 2.6%
- Population Healthy Nuclei (%) [4]: 84.19% and 78.57%
- Population Hoechst High Intensity Objects (%) [4]: 0%
- Population Membrane Permeable-Phenotype (%) [4]: 7.73% and 14.88%
- Population Mitotic Cells (%) [4]: 55.36% and 58.62%
- Population Normal (%) [4]: 100%
- Population Pyknosed Nuclei (%) [4]: 13.02% and 18.83%
- Population Tubulin-Different-Phenotype (%) [4]: 12.15% and 4.13%
- Total Cell Count [4]: 430 and 154
- Population Apoptotic (%) [5]: 46.67% and 39.53%
- Population Fragmented Nuclei (%) [5]: 2.53% and 4.9%
- Population Healthy Nuclei (%) [5]: 87.97% and 84.56%
- Population Hoechst High Intensity Objects (%) [5]: 0%
- Population Membrane Permeable-Phenotype (%) [5]: 0.84% and 3.48%
- Population Mitochondria Different-Phenotype (%) [5]: 0.12% and 3.48%
- Population Mitotic Cells (%) [5]: 53.33% and 60.47%
- Population Normal (%) [5]: 100%
- Population Pyknosed Nuclei (%) [5]: 9.49% and 10.54%
- Population Tubulin-Different-Phenotype (%) [5]: 1.08% and 1.16%
- Total Cell Count [5]: 948 and 408
- Population Apoptotic (%) [6]: 55.68% and 62.86%
- Population Fragmented Nuclei (%) [6]: 2.47% and 5.05%
- Population Healthy Nuclei (%) [6]: 84.72% and 78.9%
- Population Hoechst High Intensity Objects (%) [6]: 0%
- Population Membrane Permeable-Phenotype (%) [6]: 3.78% and 8.72%
- Population Mitotic Cells (%) [6]: 44.32% and 37.14%
- Population Normal (%) [6]: 100%
- Population Pyknosed Nuclei (%) [6]: 12.81% and 16.06%
- Population Tubulin-Different-Phenotype (%) [6]: 5.33% and 5.23%

Structure (SMILES): O=S(=O)(c1ccccc1)c1cnc2c(N3CCNCC3)cccc2c1 [INTEPIRDINE]
- Population Apoptotic (%) [1]: 76% and 70%
- Population Fragmented Nuclei (%) [1]: 23% and 17%
- Population Healthy Nuclei (%) [1]: 68% and 71%
- Population Hoechst High Intensity Objects (%) [1]: 1% and 0%
- Population Membrane Permeable-Phenotype (%) [1]: 6% and 7%
- Population Mitochondria Different-Phenotype (%) [1]: 3% and 6%
- Population Mitotic Cells (%) [1]: 23% and 30%
- Population Normal (%) [1]: 98% and 100%
- Population Pyknosed Nuclei (%) [1]: 7% and 11%
- Population Tubulin-Different-Phenotype (%) [1]: 4% and 7%
- Population Apoptotic (%) [2]: 58% and 85%
- Population Fragmented Nuclei (%) [2]: 25% and 10%
- Population Healthy Nuclei (%) [2]: 61% and 79%
- Population Hoechst High Intensity Objects (%) [2]: 3% and 2%
- Population Membrane Permeable-Phenotype (%) [2]: 23% and 12%
- Population Mitochondria Different-Phenotype (%) [2]: 11% and 13%
- Population Mitotic Cells (%) [2]: 41% and 14%
- Population Normal (%) [2]: 96% and 97%
- Population Pyknosed Nuclei (%) [2]: 12% and 10%
- Population Tubulin-Different-Phenotype (%) [2]: 14% and 10%
- Total Cell Count [2]: 204 and 139
- Population Apoptotic (%) [3]: 80% and 69%
- Population Fragmented Nuclei (%) [3]: 22% and 14%
- Population Healthy Nuclei (%) [3]: 67% and 73%
- Population Hoechst High Intensity Objects (%) [3]: 2% and 0%
- Population Membrane Permeable-Phenotype (%) [3]: 7% and 3%
- Population Mitochondria Different-Phenotype (%) [3]: 2% and 3%
- Population Mitotic Cells (%) [3]: 19% and 30%
- Population Normal (%) [3]: 97% and 99%
- Population Pyknosed Nuclei (%) [3]: 9% and 12%
- Population Tubulin-Different-Phenotype (%) [3]: 4% and 1%
- Total Cell Count [3]: 319 and 108
- Population Apoptotic (%) [4]: 72% and 77%
- Population Fragmented Nuclei (%) [4]: 23% and 10%
- Population Healthy Nuclei (%) [4]: 60% and 77%
- Population Hoechst High Intensity Objects (%) [4]: 3% and 0%
- Population Membrane Permeable-Phenotype (%) [4]: 17% and 10%
- Population Mitochondria Different-Phenotype (%) [4]: 14% and 17%
- Population Mitotic Cells (%) [4]: 27% and 22%
- Population Normal (%) [4]: 96% and 99%
- Population Pyknosed Nuclei (%) [4]: 16% and 11%
- Population Tubulin-Different-Phenotype (%) [4]: 10% and 6%
- Total Cell Count [4]: 233 and 156
- Population Apoptotic (%) [5]: 89% and 76%
- Population Fragmented Nuclei (%) [5]: 15% and 13%
- Population Healthy Nuclei (%) [5]: 70% and 68%
- Population Hoechst High Intensity Objects (%) [5]: 3%
- Population Membrane Permeable-Phenotype (%) [5]: 6% and 3%
- Population Mitochondria Different-Phenotype (%) [5]: 4% and 2%
- Population Mitotic Cells (%) [5]: 10% and 23%
- Population Normal (%) [5]: 96%
- Population Pyknosed Nuclei (%) [5]: 14% and 18%
- Population Tubulin-Different-Phenotype (%) [5]: 4% and 2%
- Total Cell Count [5]: 416 and 148
- Population Apoptotic (%) [6]: 78% and 95%
- Population Fragmented Nuclei (%) [6]: 22% and 13%
- Population Healthy Nuclei (%) [6]: 59% and 75%
- Population Hoechst High Intensity Objects (%) [6]: 4% and 2%
- Population Membrane Permeable-Phenotype (%) [6]: 15% and 10%
- Population Mitochondria Different-Phenotype (%) [6]: 7% and 12%
- Population Normal (%) [6]: 95% and 97%
- Population Pyknosed Nuclei (%) [6]: 17% and 11%
- Population Tubulin-Different-Phenotype (%) [6]: 6% and 4%
- Total Cell Count [6]: 302 and 201
